Screening results (PubChem)
Shown are actives, neighbours in structure and some others; about 27% of the full set was active somewhere.
CYP2C19 activ: activators of human cytochrome P450 2C19; recombinant CYP2C19, luciferin-H EGE luminescence; hits give high values; 0 = fully inhibited enzyme, 1 = untreated enzyme; activation factor at 5 µM; AID 1025; 96,000 tested, under 10 active;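 active = activation factor of at least 2 at 5 µM in the primary screen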;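 also: 0 = wells with 2.5 mM tranylcypromine and 1 = vehicle-only wells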
CYP2C19 inhib: inhibitors of human CYP2C19 | P33261 | CYP2C19 Supersomes, luciferin-H EGE luminescence, 30 min | inhibition, % at 5 µM | hit rate 21% among 96,000 | AID 778;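 active = CYP2C19 inhibition above a set limit at 5 µM in the primary screen, cut at about 50% in these data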;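 also: plate controls were negative control wells for no effect and 2.5 mM tranylcypromine positive control for full effect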
CYP2C9 inh: human CYP2C9 inhibition; CYP2C9 Supersomes, luciferin-H conversion, luminescence; hit rate 20% among 96,000; inhibition, % at 5 µM; P11712;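 active = blocking of liver enzyme CYP2C9 beyond about 50% at 5 µM, limit read from the data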
HIV Rev-RRE inh: inhibitors of HIV-1 Rev-RRE RNA interaction; Rev peptide-RRE RNA binding, FRET; inhibition, % at 8 µM; hit rate 0.79% among 97,000;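 active = inhibition above the screen-wide mean plus 3 SD, cut at about 35% in these data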;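 also: 0% = median DMSO wells and 100% = median Neomycin B control wells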
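Test system – labelled RRE RNA duplex and labelled Rev peptide · Reagent – labelled Rev peptide · Doses – one concentration, 8 µM nominal · Incubation – 5 + 15 min at 25 °C · Signal – FRET fluorescence readout · Read-out basis – % inhibition of FRET ratio versus controls · Control set – DMSO wells as 0% and neomycin B wells as 100% inhibition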
CYP2C9 activ: CYP2C9 (human) activation; P11712; recombinant CYP2C9, luciferin-H conversion, luminescence; hits give high values; factor 1 = untreated enzyme, 0 = blocked; activation factor at 5 µM; hit rate 1.4% among 96,000; AID 1024;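 active = activation factor of 2 or more for CYP2C9 at a 5 µM dose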;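 also: 0 = sulfaphenazole-blocked wells and 1 = vehicle-only wells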
Cav32 inh: blocks human Cav3.2 T-type calcium channel. Cav3.2-expressing cells, Fluo-4 calcium fluorescence FDSS; hits give low values. B-score at 10 µM. hit rate 4% among 100,000. AID 449739;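 active = single-dose well whose peak fluorescence ratio is a statistical outlier from its plate by either plate-standardised score or position-corrected B-score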
* hit, by the source's call; / = no result shown; [ ] = dose if it differs, or a comment.

SMILES | CYP2C19 activ | CYP2C19 inhib | CYP2C9 inh | HIV Rev-RRE inh | CYP2C9 activ | Cav32 inh
COC(=O)c1nnn(-c2nonc2N)c1-c1cccs1 | 0.7 | 30.8 | -3.7 | 3.5 | 1 | 1.19
CCOC(=O)c1nc(Nc2ccc(C(=O)O)cc2)c2ccccc2n1 | 1 | 2.5 | 5.7 | 3.4 | 0.9 | 0.00146
Cc1ccc(C(=O)/C=C/c2ccc(-c3ccccc3[N+](=O)[O-])o2)cc1 | 0.7 | 29.4 | 57.6* | 16.2 | 0.4 | 0.261
C/C(=N/NS(=O)(=O)c1ccc(Cl)cc1)c1cccc(NC(=O)c2ccc(Cl)cc2Cl)c1 | 0.3 | 74.6* | 97.3* | -0.6 | 0 | /
COc1ccc(/C=C/C(=O)c2ccccc2O)cc1CN1CCOCC1 | 0.4 | 57.8* | 43.8 | 1.7 | 0.6 | 0.704
c1ccc2oc(-c3ccc(Nc4nc(N5CCCCC5)nc(N5CCOCC5)n4)cc3)nc2c1 | 1 | 3.8 | 18.5 | 12.7 | 0.8 | /
N#Cc1c(NC(=O)c2ccccc2)sc2c1CCC2 | 0.9 | 7.9 | 5.1 | 9.0 | 0.9 | 0.858
Cc1ccc(Nc2nc(=O)c3cccnc3s2)cc1 | 0.1 | 93.9* | 81.6* | 12.9 | 0.2 | -0.18
COc1ccc2oc(=O)c(C(=O)N3CCN(c4ccccc4C)CC3)cc2c1 | 1 | 0.7 | -0.5 | 6.5 | 1 | 0.475
Cc1ccc(-c2nnn(CC(=O)N(c3ccccc3F)C(CC(C)C)C(=O)NCC3CCCO3)n2)cc1 (stereo unspecified) | 0.8 | 23.9 | 45.2 | 1.8 | 0.5 | -4.43*
OC1(c2cccc(C(F)(F)F)c2)CCN(c2ncnc3c2[nH]c2ccccc23)CC1 | / | / | / | 12.7 | / | /
Cn1c(=O)n(C)c2cc(S(=O)(=O)NCc3ccccc3)ccc21 | 0.8 | 21.8 | -31.0 | / | 1.3 | -0.198
O=C(Nc1ccon1)C(Sc1ccccc1)c1ccccc1 (stereo unspecified) | 0.1 | 91.7* | 86.2* | -0.3 | 0.1 | -4.23*
CCn1c(SCC(=O)Nc2ccc3c(c2)OCO3)nc2ccccc21 | / | / | / | 6.8 | / | -2.59
COc1ccc(NC2CS(=O)(=O)CC2NCc2ccco2)cc1 (stereo unspecified) | 0.1 | 89.2* | -0.1 | / | 1 | 0.429
Cc1ccc(S(=O)(=O)N2CCCN(S(=O)(=O)c3ccc(C)cc3)CC2)cc1 | 0.9 | 8.2 | -65.8 | 9.1 | 1.7 | -0.0657
COc1ccc(CN(Cc2cc3ccc(C)cc3[nH]c2=O)Cc2nnnn2C2CCCC2)cc1 | 0.1 | 92.8* | 93.0* | / | 0.1 | -2.78
Nc1c(C(=O)NCc2ccco2)c2nc3ccccc3nc2n1CCc1ccc(F)cc1 | 0.6 | 42.6 | 58.0* | 29.2 | 0.4 | /
CC1CCC(C(=O)NC(C(=O)N2CCc3ccccc3C2)C(C)C)CC1 (stereo unspecified) | 0.8 | 16.5 | 15.1 | -0.6 | 0.8 | -5.36*
O=c1ccccn1Cc1c(Cl)cccc1Cl | 0.9 | 14.2 | 35.6 | 4.0 | 0.6 | -1.1
CCOC(=O)c1nnc(-c2cccs2)nc1Oc1ccc(Cl)cc1 | 1 | -0.3 | 15.6 | 9.6 | 0.8 | -1.02
N#Cc1cc2c(nc1SCC(O)CS(=O)(=O)Cc1ccccc1)CCCC2 (stereo unspecified) | 0.8 | 22.0 | 58.4* | 8.5 | 0.4 | -1.17
O=C(c1cccs1)c1coc2ccc(O)c(CN3CCOCC3)c12 | 0.3 | 65.0* | 73.0* | 1.2 | 0.3 | 1.1
Cc1cc(Nc2ccccc2)n(-c2ccc(Br)cc2)n1 | 0.1 | 90.4* | 96.9* | 0.7 | 0 | -7.18*
CCCCNC(=O)C1c2ccccc2C(=O)N(c2ccc(OC)cc2)C1c1ccc(OC)cc1 (stereo unspecified) | 0.9 | 13.7 | 41.5 | 7.3 | 0.6 | 0.371
SMILES | CYP2C19 activ | CYP2C19 inhib | CYP2C9 inh | HIV Rev-RRE inh | CYP2C9 activ | Cav32 inh
Cc1ccc(S(=O)(=O)N(CC(=O)O)Cc2ccccc2)cc1 | 1.1 | -5.2 | 35.8 | 2.0 | 0.6 | 0.0195
CCCOc1ccc(CSc2nc3ccccc3[nH]2)cc1 | 0.6 | 38.7 | 89.8* | 4.3 | 0.1 | /
C=CCN(C(=O)CNC(=O)c1ccco1)C(C(=O)NC1CCCCC1)c1ccc(F)cc1 (stereo unspecified) | 0.9 | 6.2 | -5.1 | -0.5 | 1.1 | 0.559
COc1ccc(Cn2c(-c3ccco3)nc3oc4ccccc4c(=O)c3c2=O)cc1 | 1 | -3.9 | 16.1 | 10.4 | 0.8 | 0.0437
O=C(Nc1nccs1)[C@@H]1CC=C[C@@H]2CCN(Cc3ccccc3)C(=O)[C@@H]21 | / | / | / | / | / | -0.48
CCOC(=O)c1cnn(-c2ccccc2)c1NC(=O)c1ccccc1C | 0.8 | 15.7 | -5.2 | 0.5 | 1.1 | 0.2
Cn1c(-c2nnn(-c3ccc(F)cc3)n2)cc2ccccc21 | / | / | / | / | / | -0.00727
CCCCC(=O)Nc1ccc(C(=O)NCc2ccncc2)cc1 | 0.4 | 62.7* | 69.7* | 5.5 | 0.3 | 0.158
O=C(NC1CCCC1)C(c1ccsc1)N(Cc1ccco1)C(=O)Cc1cccs1 (stereo unspecified) | 0.7 | 28.3 | 9.3 | 1.4 | 0.9 | -6.91*
COc1cc(C)c(Cl)cc1S(=O)(=O)NCCN1CCOCC1 | 0.2 | 82.9* | -16.4 | -0.3 | 1.2 | 0.0278
Cc1cc2c(s1)c1cnn(Cc3ccccc3F)c(=O)c1n2C | 0.5 | 51.1* | 4.7 | 10.3 | 1 | -0.683
CN1C(=O)CC(N2CCC(C(N)=O)(N3CCCCC3)CC2)C1=O (stereo unspecified) | 1.2 | -18.8 | -16.7 | 6.4 | 1.2 | -0.54
Cc1cc(Nc2nnnn2-c2ccccc2)n(-c2ccccc2)n1 | 0.9 | 9.0 | 23.9 | 6.4 | 0.8 | 0.133
Cc1cc2c(=O)n(CC(=O)NCC(=O)N3CCN(Cc4ccccc4)CC3)cnc2s1 | 0.8 | 17.1 | 51.8* | / | 0.5 | /
CCOC(=O)COc1ccc2c(c1)C(=O)CC(C)(C)O2 | 0.9 | 13.4 | 13.4 | -2.5 | 0.9 | -0.0597
CC(C)N1C(=O)CC2(CC[N+](C)(CCOC(=O)C(c3ccccc3)c3ccccc3)CC2)C1=O (stereo unspecified) | 0.9 | 11.0 | -5.1 | 14.9 | 1.1 | 0.273
CS(=O)(=O)N(Cc1ccccc1)c1ccc(C(=O)NCc2cccnc2)cc1 | 0.1 | 91.3* | 91.2* | 5.9 | 0.1 | 0.226
COc1ccc(NS(=O)(=O)c2cccc(-c3nnc4n3CCCCC4)c2)cc1 | 0.6 | 43.7 | 82.5* | 3.8 | 0.2 | -0.0349
O=c1c2c(-c3cccs3)csc2ncn1/N=C/c1ccc(OC(F)F)cc1 | 0.6 | 35.8 | -5.5 | 11.0 | 1.1 | -2.58
O=C(NC1CCCC1)c1cccc(S(=O)(=O)N2CCCCC2)c1 | 0.9 | 8.2 | 24.2 | -4.7 | 0.8 | /
CC(=O)N1CCN(c2ccc([N+](=O)[O-])c(NCC3CCCO3)c2)CC1 (stereo unspecified) | 1 | -0.9 | 24.4 | 3.1 | 0.8 | 0.302
